Source: PubChem
MrgX1 antag: antagonists of human MrgX1 receptor; B-score at 10 µM; MRGX1-HEK293 calcium flux, Fluo-4, BAM8-22 antagonism; active compounds read low; AID 588676; 310,000 compounds, 1.3% hits; Q96LB2;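 active = calcium-response B-score plate-corrected more than 3 library SD below zero, starting fluorescence within 5 deviations, no agonist response on first addition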;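 also: peak minus trough fluorescence over baseline after final BAM8-22 challenge near maximal dose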
Target sequence (Q96LB2 whole entry, looked up): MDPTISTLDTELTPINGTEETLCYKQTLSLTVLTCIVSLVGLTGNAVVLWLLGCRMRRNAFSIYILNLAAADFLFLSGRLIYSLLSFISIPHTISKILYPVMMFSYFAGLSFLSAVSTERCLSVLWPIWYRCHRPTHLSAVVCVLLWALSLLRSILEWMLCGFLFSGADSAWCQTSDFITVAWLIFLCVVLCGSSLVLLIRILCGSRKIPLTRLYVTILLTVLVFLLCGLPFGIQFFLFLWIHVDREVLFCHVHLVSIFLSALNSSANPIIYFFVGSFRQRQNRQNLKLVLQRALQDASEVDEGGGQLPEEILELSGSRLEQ
MrgX1 allo act: allosterically activates human MrgX1 receptor signaling. Q96LB2. MrgX1-HEK293, Fluo-4 calcium flux, FDSS; active compounds read high. B-score at 10 µM. 310,000 compounds, 0.63% hits;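 active = plate-corrected calcium response at least 3 library SD above typical, normal starting fluorescence, not activating the receptor alone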;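 also: compound read alongside a low EC10 to EC30 dose of BAM8-22 agonist; peak minus trough fluorescence over baseline measured at the second addition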
MrgX1 agonist: agonists of human MrgX1 receptor. B-score at 10 µM. 310,000 compounds, 0.44% hits. Q96LB2. MrgX1-HEK293 cells, Fluo-4 calcium fluorescence, agonist mode; active compounds read high;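 active = calcium response B-score plate-corrected fluorescence ratio at least 3 library SD, with starting fluorescence B-score inside 5 SD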
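System: HEK293 cells stably expressing human MrgX1 receptor; Dosing: test compound in the initial addition of three; Schedule: overnight plating, then 30 min 37 °C plus 30 min room-temperature dye loading; Detection: kinetic calcium dye fluorescence, Fluo-4 NW; Controls: per-plate positive and negative controls for Z′ factor.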
RGS4 inh: human RGS4 inhibition | P49798 | HEK293 M3R/RGS4 inducible, Fluo-4 calcium flux; active compounds read high; triggered by carbachol at its EC20 | B-score at 10 µM | 310,000 compounds, 0.45% hits;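 active = B-score, a plate-corrected calcium signal, over three deviations above library mean, with baseline fluorescence within five deviations of library mean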;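 also: RGS4 expression induced by doxycycline in cells with stable M3 receptor; B-score is computed from the integrated fluorescence ratio over baseline after carbachol; higher B-score means a larger calcium signal and so more RGS4 inhibition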
Target sequence (P49798 whole entry, looked up): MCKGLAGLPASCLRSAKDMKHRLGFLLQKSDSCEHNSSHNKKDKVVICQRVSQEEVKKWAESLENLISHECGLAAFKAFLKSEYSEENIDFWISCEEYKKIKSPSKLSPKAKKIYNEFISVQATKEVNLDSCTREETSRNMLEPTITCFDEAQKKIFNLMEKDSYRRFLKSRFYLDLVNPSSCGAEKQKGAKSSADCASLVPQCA
RGS4 act: RGS4 potentiation or activation; HEK293 M3R/inducible RGS4, carbachol calcium flux Fluo4; active compounds read low; B-score at 10 µM; 310,000 compounds, 0.92% hits; AID 463111;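 active = B-score of the integrated calcium signal more than 4 SD below the library mean, with starting fluorescence not abnormally high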;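 also: negative B-score means reduced calcium response which marks RGS4 activation or potentiation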
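Test system: HEK293 cells with stable M3R and inducible RGS4; also added: carbachol at ECmax as muscarinic agonist stimulus; schedule: dye loading 30 min 37 °C, buffer rest 30 min RT; technique: kinetic calcium fluorescence imaging with Fluo4-AM dye, 2 µM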
Each line names hits and unclear results; the compound was inactive in the other large screens. This is a sample that favours compounds with a hit; in the whole collection about 3.5% have one here.

C[C@@H]1O[C@@H](OC2C(O)C(OCCc3ccc(O)c(O)c3)OC(CO)C2OC(=O)/C=C/c2ccc(O)c(O)c2)[C@H](O)[C@H](O)[C@H]1O (stereo not given in full)	MrgX1 antag -5.14
N#C/C(=C/c1ccc(N2CCCCC2)o1)C(=O)Nc1ccc2ccccc2c1	none (no result: MrgX1 antag, MrgX1 allo act, MrgX1 agonist)
COc1ccc(CCNC(=O)C2CCN(C(=O)c3ccc(C(C)(C)C)cc3)CC2)cc1	none
Cc1cccc(CSc2nc3c(c(-c4cccs4)c2C#N)CN(C)CC3)c1	MrgX1 allo act 8.74
NS(=O)(=O)c1ccc(CCNCc2ccccc2OCc2ccc(F)cc2)cc1	MrgX1 antag -4.8
Cc1cccc(NC(=O)CN2C(=O)S/C(=C\C(=O)Nc3ccc(Cl)cc3)C2=O)c1	MrgX1 antag -5.7
COc1cc(S(=O)(=O)Nc2ccc(C)cc2)ccc1N=Cc1c(C)c(C#N)c(=O)n(C)c1O	RGS4 act -8.6
COc1ccc(N(C)C(=O)c2ccc3c(Cl)c4c(nc3c2)CCCC4)c(OC)c1	RGS4 act -7.08
CC1CCCN(C(=O)CN2C(=O)CSc3ccc(S(=O)(=O)N4CCOCC4)cc32)C1 (stereo not given)	none
COc1cc(C(O)c2nc3ccccc3s2)cc(OC)c1OC (stereo not given)	none
O=C1CCN(Cc2ccc([N+](=O)[O-])cc2)CCN1[C@H](CO)c1ccccc1	none
CCSC1=C(C#N)C(c2ccc(C)o2)CC(=O)N1 (stereo not given)	none
CCOc1ccc2nc3cc(NCc4ccc(OC)cc4)ccc3c(N)c2c1	RGS4 act -7.6
C#CCOCCOCCOCCNc1nc(N2CCN(C(=O)CCCCCCCCCCNC(=O)[C@H]([C@@H](C)CC)n3cc(CCCCN=C(N)N)nn3)CC2)nc(N2CCN(C(=O)CCCCCCCCCCNC(=O)[C@@H]([C@H](C)O)n3cc(C)nn3)CC2)n1	none (no result: RGS4 inh, RGS4 act)
COc1ccc2nc(NC(=O)c3ccc([N+](=O)[O-])o3)sc2c1	MrgX1 allo act 12
O=[n+]1cc(-c2ccc(Cl)cc2)n([O-])c2c1CCC2	none
COc1ccc(OC)c(CNC(=O)C2CCC(=O)N2C(C)C)c1 (stereo not given)	none
CCOC(=O)C1CCCN(C(=O)c2cn(-c3ccccc3)nc2-c2cccnc2)C1 (stereo not given)	none
CC(C)(C)c1ccc(OCC(=O)NNC(=S)NC(=O)c2ccco2)c(Br)c1	RGS4 act -10
COc1ccc2nc(NC(=O)/C=C/c3ccc4c(c3)OCO4)sc2c1	MrgX1 antag -6.3
O/C(=C\c1nc2ccccc2nc1/C=C(\O)c1ccccc1)c1ccccc1	MrgX1 allo act 14
COc1cccc(C2Nc3ccc4ccccc4c3C3=C2C(=O)CCC3)c1O (stereo not given)	none
CC12CCC(=O)N1C(C(=O)Nc1ccc(F)cc1)CS2 (stereo not given)	none
CCCCOc1ccc(C(=O)NCC(=O)NCC2CCCO2)cc1 (stereo not given)	none
CC(=O)c1ccccc1Oc1cc(NN2CCCCC2)c([N+](=O)[O-])cc1[N+](=O)[O-]	RGS4 act -8.28
CC(C)CC(C(=O)O)N1C(=O)C2C3CC(C2C1=O)C1C(c2ccccc2)c2sc(=O)[nH]c2SC31 (stereo not given)	none
COc1cccc(NC(=O)CN2C(=O)NC(c3ccccc3)(c3ccccc3)C2=O)c1	none
NCCc1ccn[nH]1	none (no result: RGS4 inh, RGS4 act)
O=C(C1CCN(c2nnc(-n3cccc3)s2)CC1)N1CCN(Cc2ccc3c(c2)OCO3)CC1	none
CCCCSc1nc2sc3c(c2c(=O)n1-c1ccccc1)CCN(C)C3	RGS4 act -7.28
CN1CCN(CCCNC(=O)c2ccc(/C=C3\Sc4ccccc4N(Cc4ccc(F)cc4)C3=O)cc2)CC1	RGS4 act -7.5 (no result: MrgX1 antag, MrgX1 allo act, MrgX1 agonist)
Cc1ccc(NC(=O)CSc2n[nH]c(-c3cccnc3)n2)cc1Cl	none
CCOC(=O)c1ccc(NC(=S)NNC(=O)COC)cc1	MrgX1 antag -7.9
Cc1ccc(-n2c(SCC(=O)N3CCCC3)nc3c(c2=O)SCC3)cc1	MrgX1 antag -4.86
COCc1ccc(C(=O)N(C)CC2CCCN(CCc3ccc(OC)cc3)C2)o1 (stereo not given)	RGS4 act -7.51
O=C(O)C1(O)C[C@H](O)C(O)[C@@H](O)C1 (stereo not given in full)	none (no result: RGS4 inh, RGS4 act)
COc1ccc(CNC(=O)N[C@H](C(=O)O)C(C)C)cc1OC	none
CCN(CC)c1ccc(/C=C/c2ccc3ccc(OC)cc3[n+]2CC)cc1	MrgX1 antag -9.3, RGS4 act -8.5
Cc1ccc(N(Cc2cc3ccc(C)cc3[nH]c2=O)C(=O)c2cccs2)cc1	none
CC(C)(C)c1cc[n+](CC(=O)Nc2cc(C(F)(F)F)ccc2N2CCOCC2)cc1	none
Cn1cccc1/C=N/n1c(-c2ccc(Cl)cc2)n[nH]c1=S	none
COCCN=c1scc(-c2ccc3c(c2)NC(=O)CO3)n1/N=C(\C)c1ccc(O)cc1	MrgX1 antag -5.38
Cn1cccc1/C=N/n1c(-c2ccc(Cl)cc2Cl)n[nH]c1=S	MrgX1 agonist 27
CCCOC(=O)C1=C(C)NC2=C(C(=O)CCC2)C1c1ccc(N(C)C)cc1 (stereo not given)	RGS4 act -7.19
COC(=O)COn1c(SCC(=O)OC)nc2ccccc2c1=O	MrgX1 antag -4.65
CC(=O)Nc1ccc(C2=NN(C)C(=NCc3ccccc3)SC2)cc1	MrgX1 allo act 7.75
CCCCN(C)C1CCN(C(=S)Nc2cccc(SC)c2)CC1	none
CCC(=O)NC(=S)NNC(=O)c1ccc(OC)cc1	none
Cn1c2ccccc2c(=O)c2c(=O)n(-c3ccccc3)c(C3CCCCC3)nc21	none
CCOC(=O)C1=C(CS(=O)(=O)c2ccccc2)NC(=O)NC1c1ccc(OC)c(OC)c1 (stereo not given)	none
CSc1nc2sc3c(c2c(=O)n1C1CCCCC1)CCN(C)C3	none
Cc1ccc(C(=O)CNc2ccc(Cl)cc2)cc1	none
CC(=O)N(C)c1ccc(OCC(O)Cn2c(C)nc3ccccc32)cc1 (stereo not given)	none
CCOc1cc(C)c(C(C)C)cc1S(=O)(=O)N1CCOCC1	none
O=C(Cc1cccs1)Nc1ccc(S(=O)(=O)N2CCCCC2)cc1	none (no result: RGS4 inh, RGS4 act)
COc1ccc(CNc2oc(COc3ccccc3)nc2C#N)cc1	none
C=CCOc1ccccc1CNCCCN1CCOCC1	MrgX1 antag -7.3
COc1cccc(CN(C)C(=O)c2cc(-c3ccc(F)cc3)nc3ccccc23)c1	MrgX1 antag -15, RGS4 act -8.1
CSC1=NCCN1C(=O)C12CC3CC(CC(C3)C1)C2	none
C[C@]12CC(O)C3C(CCC4=CC(=O)CC[C@@]43C)C1CCC2c1csc(-c2ccccc2)n1 (stereo not given in full)	RGS4 act -9.61
COc1cc(/C=C2\SC(c3ccc(C)cc3)=NC2=O)ccc1O	MrgX1 antag -5.79
COc1ccccc1C(=O)COC(=O)c1ccccc1OCC(=O)Nc1ccc(SC(F)F)cc1	RGS4 act -7.8
COc1ccc(Nc2nc(N)c([N+](=O)[O-])c(NC3CCCCC3)n2)cc1	RGS4 act -9.4
O=C(COC(=O)c1cc([N+](=O)[O-])ccc1N1CCOCC1)Nc1ccc(Cl)cn1	none
COc1ccc(CCNC(=O)C(=O)NCC2OCCCN2S(=O)(=O)c2cc(C)ccc2C)cc1 (stereo not given)	none
O=C(Nc1cccc(/C=C/c2ccccn2)c1)c1ccc(-n2cncn2)c([N+](=O)[O-])c1	RGS4 act -7.7
O=C(CCl)N(c1ccccc1)C1CCCCC1	RGS4 act -7
